IDH1 R132H inh – blocks human IDH1 R132H reductase activity | AID 624101 | 70,000 compounds, 0.18% hits | inhibition, % at 10 µM | diaphorase/resazurin fluorescence, 60 min | O75874; in the data active = inhibition above about 34%; inconclusive = no clear call, values can overlap the other calls; inactive = below about 11%
GASC1 inh – KDM4C (human) demethylase inhibition; Q9H3R0; GST-KDM4C 2-372, H3K9me3 peptide, LANCE TR-FRET; inhibition, % at 12.5 µM; 96,000 compounds, 0.15% hits; AID 720574;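 active = mean replicate inhibition above about 25%, with at least 55% of replicates also reaching it, limit read from the data, passing the limit was not always enough; inconclusive = only one of those two conditions met; inactive = neither condition met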
Target sequence (Q9H3R0 2-372 limits assumed): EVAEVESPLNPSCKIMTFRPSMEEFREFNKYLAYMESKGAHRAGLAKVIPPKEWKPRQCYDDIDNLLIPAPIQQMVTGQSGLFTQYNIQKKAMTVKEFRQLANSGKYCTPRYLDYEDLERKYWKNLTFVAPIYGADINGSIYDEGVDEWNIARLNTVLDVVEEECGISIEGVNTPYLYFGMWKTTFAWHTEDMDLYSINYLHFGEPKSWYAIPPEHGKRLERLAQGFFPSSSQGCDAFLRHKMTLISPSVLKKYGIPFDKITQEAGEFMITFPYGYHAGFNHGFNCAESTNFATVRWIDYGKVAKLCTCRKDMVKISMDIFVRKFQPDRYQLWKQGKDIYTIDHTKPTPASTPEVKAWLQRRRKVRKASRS
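material = GST-tagged GASC-1 (JMJD2C) catalytic fragment, aa 2-372 | amount = enzyme final amount 10 nM | medium = HEPES buffer, pH 7.5, plus ascorbate | also added = H3K9me3 peptide substrate, Fe(II), 2-oxoglutarate | dosing = single dose | times = 30 min demethylation and 1 h detection at room temperature | detection = LANCE TR-FRET | read-out basis = Fall in 671/618 emission ratio as inhibition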
T cruzi growth-1 – T. cruzi proliferation inhibition; 77,000 compounds, 5.9% hits; inhibition, % at 8.34 µM; T. cruzi beta-gal in NIH3T3, GalScreen luminescence, 90 h; AID 624255;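 active = mean inhibition above about 93%, with at least 55% of replicates each passing it, limit read from the data, passing the limit was not always enough; inconclusive = only one of those two conditions holds; inactive = neither condition holds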
T cruzi growth-2 – blocks T. cruzi growth in NIH3T3 host cells. shares compounds with T cruzi growth-1. T. cruzi beta-gal in NIH3T3, GalScreen luminescence, 90 h. inhibition, % at 8.35 µM. 5,600 compounds, 72% hits. AID 651739;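 active = mean replicate inhibition above about 95% and at least 55% of replicates individually reaching it, limit read from the data; inconclusive = only one of the two criteria is met; inactive = neither criterion is met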
T cruzi growth-3 – inhibitors of T. cruzi proliferation | shares compounds with T cruzi growth-1 | T. cruzi beta-gal in NIH3T3, GalScreen luminescence, 90 h | inhibition, % at 2.09 µM | 5,600 compounds, 21% hits;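 active = mean inhibition above about 95%, with at least 55% of replicates also reaching it, limit read from the data; inconclusive = meets just one of the two conditions; inactive = meets neither condition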
NIH3T3 tox – NIH/3T3 (mouse) viability loss | NIH/3T3 viability, CellTiter-Glo ATP luminescence, 90 h | AID 651742 | cytotoxicity (signal decrease), % at 8.35 µM | shares compounds with T cruzi growth-1 | 5,600 compounds, 14% hits;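 active = mean signal decrease across replicates above about 35% based on untreated-well scatter, with enough replicates individually passing, limit read from the data; inconclusive = no rule stated though some were filed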
3T3 cytotox 2 – kills mouse NIH/3T3 fibroblasts; shares compounds with T cruzi growth-1; 5,600 compounds, 56% hits; inhibition, % at 24.9 µM; NIH/3T3 viability, CellTiter-Glo ATP luminescence, 90 h;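 active = mean loss of cell viability signal at or above a set limit, and enough replicates individually reaching it; inconclusive = meets only the mean limit or only the replicate share; inactive = meets neither condition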
Each line names hits and unclear results; the compound was inactive in the other large screens (follow-up assays come after a bar, where shown); ! = not confirmed by another sample. This excerpt belongs to a sample that is enriched for hits.

COc1ccc(S(=O)(=O)Nc2ccc3c(c2)C(=O)N([C@@H](C)CO)C[C@@H](C)[C@@H](CN(C)Cc2ccc4c(c2)OCO4)OCCCC[C@@H](C)O3)cc1	none
Cc1ccccc1-c1ccc([C@H]2[C@@H](CO)N3CCCCN(C(=O)NC4CCCC4)C[C@@H]23)cc1	T cruzi growth-1 106 (no result: IDH1 R132H inh) | T cruzi growth-2 108 | T cruzi growth-3 inactive | NIH3T3 tox inactive | 3T3 cytotox 2 81
N#C[C@H]1[C@@H](c2ccc(C#CC3CCCC3)cc2)[C@@H](CO)N1S(=O)(=O)Cc1ccccc1	none
O=C(Nc1ccc(Cl)cc1)N1C[C@H]2[C@@H](c3ccccc31)[C@@H](CO)N2CC1CCCCC1	T cruzi growth-1 109 (no result: IDH1 R132H inh) | T cruzi growth-2 106 | T cruzi growth-3 inactive | NIH3T3 tox inactive | 3T3 cytotox 2 104
Cc1cc(Cl)ccc1NC(=O)CSc1nc(C(F)(F)F)cc(=O)[nH]1	none (no result: GASC1 inh, T cruzi growth-1)
Cc1nn(C(=O)Cn2nc([N+](=O)[O-])cc2C)c(C)c1Cl	none (no result: GASC1 inh, T cruzi growth-1)
CCn1c(SCC(=O)Nc2ccccc2)nc2ccc(I)cc2c1=O	none (no result: GASC1 inh, T cruzi growth-1)
COc1ccc(S(=O)(=O)N(C)C[C@@H]2OCCCC[C@@H](C)Oc3ccc(NC(=O)Nc4ccc5c(c4)OCO5)cc3C(=O)N([C@@H](C)CO)C[C@H]2C)cc1	T cruzi growth-1 inconclusive | T cruzi growth-2 107 | T cruzi growth-3 inactive | NIH3T3 tox inactive | 3T3 cytotox 2 inactive
C[C@@H]1CCCCO[C@H](CN(C)Cc2ccc(C(F)(F)F)cc2)[C@@H](C)CN([C@H](C)CO)C(=O)c2cc(N(C)C)ccc2O1	T cruzi growth-1 inconclusive (no result: IDH1 R132H inh) | T cruzi growth-2 112 | T cruzi growth-3 inactive | NIH3T3 tox inactive | 3T3 cytotox 2 inconclusive
C[C@@H]1CN([C@@H](C)CO)C(=O)c2cc(NC(=O)Nc3ccc(C(F)(F)F)cc3)ccc2O[C@@H](C)CCCCO[C@@H]1CN(C)Cc1ccc2c(c1)OCO2	T cruzi growth-1 123 | T cruzi growth-2 98 | T cruzi growth-3 113 | NIH3T3 tox inactive | 3T3 cytotox 2 inactive
CN1C(=O)c2cc(NC(=O)c3cccc(F)c3)ccc2OC[C@@H]2O[C@H](CC(=O)NCC3CCCCC3)CC[C@@H]21	T cruzi growth-1 117.3 (no result: IDH1 R132H inh) | T cruzi growth-2 inactive | T cruzi growth-3 inactive | NIH3T3 tox 42.5! | 3T3 cytotox 2 84.6
Cc1ccc(N(C(C)C(=O)Nc2cc(C)cc(C)c2)S(C)(=O)=O)cc1 (centres undefined)	none (no result: GASC1 inh, T cruzi growth-1)
COC(=O)c1ccc(C)c(NC(=O)CN(c2cc(Cl)c(Cl)cc2Cl)S(C)(=O)=O)c1	none (no result: GASC1 inh, T cruzi growth-1)
CN(C)c1ccc2c(c1)[C@H]1C[C@H](CC(=O)N3CCc4ccccc4C3)O[C@@H](CO)[C@H]1O2	none
CC(=O)c1cccc(NC(=O)C(C)NS(=O)(=O)c2ccc(C)cc2)c1 (centres undefined)	none (no result: GASC1 inh, T cruzi growth-1)
CCOC(=O)CSc1n[nH]c(CC)n1	none (no result: GASC1 inh, T cruzi growth-1)
O=C(C[C@H]1CC[C@@H]2[C@H](COC[C@H](O)CN2Cc2ccc3c(c2)OCO3)O1)N1CCOCC1	none (no result: IDH1 R132H inh)
CCOc1ccc2nc(SCC(=O)Nc3ccc(Br)cc3F)sc2c1	none (no result: GASC1 inh, T cruzi growth-1)
Cc1ccccc1NC(=O)CCc1nc(-c2ccccc2F)no1	none (no result: GASC1 inh, T cruzi growth-1)
C[C@@H](O)C#Cc1ccc2c(c1)O[C@@H](CN(C)C(=O)Nc1ccccc1)[C@@H](C)CN([C@@H](C)CO)S2(=O)=O	none (no result: IDH1 R132H inh, GASC1 inh)
CC(C)NC(=O)N(C)C[C@@H]1Oc2cc(C#Cc3ccccn3)ccc2S(=O)(=O)N([C@H](C)CO)C[C@@H]1C	none
Cn1c(NCCCN)nc2c1c(=O)n(Cc1ccccc1Cl)c(=O)n2C	none (no result: GASC1 inh, T cruzi growth-1)
COc1ccc(CN2C(=O)C(O)(CC(=O)c3cccnc3)c3ccccc32)cc1OC (centres undefined)	none (no result: GASC1 inh, T cruzi growth-1)
